# Laboratory results published in ChEMBL document CHEMBL4765367, “Design, synthesis and antimicrobial evaluation of novel glycosylated-fluoroquinolones derivatives” (Eur J Med Chem, 2020).
# pIC50: −log10 of the molar value. Where a name gives a salt, the structure may show the parent alone. Active and inactive are the calls of the source. No cut-off for these calls is given here.
# What was measured:
# Escherichia coli [1] = assay: Antimicrobial activity against Escherichia coli NCTC 11954 producing penicillinase assessed as inhibition of microbial growth incubated for 24 hrs by microbroth dilution method; format: functional
# Procedure, shortened: (§1)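 Bacteria were grown in suitable medium at 37 °C for 24 h and adjusted to 0.5 McFarland. Compound DMSO stocks were two-fold serially diluted in broth, and 10^6 inoculum was added. Plates were incubated at 37 °C for 24 h and read at A625. MIC is the lowest concentration showing no viability. Fluoroquinolone positive controls, DMSO negative, sterility and growth controls were included; triplicate.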
# Escherichia coli [2] = assay: Antimicrobial activity against Escherichia coli ATCC 8739 assessed as inhibition of microbial growth incubated for 24 hrs by microbroth dilution method; format: functional; procedure, shortened: as §1
# Escherichia coli [3] = assay: Antimicrobial activity against Escherichia coli O157:H7 assessed as inhibition of microbial growth incubated for 24 hrs by microbroth dilution method; format: functional
# Escherichia coli [4] = assay: Antimicrobial activity against fluoroquinolone-resistant Escherichia coli assessed as inhibition of microbial growth incubated for 24 hrs by microbroth dilution method; format: functional
# Salmonella enterica = assay: Antimicrobial activity against Salmonella enterica ATCC 13312 assessed as inhibition of microbial growth incubated for 24 hrs by microbroth dilution method; format: functional; procedure, shortened: as §1
# Pseudomonas aeruginosa = assay: Antimicrobial activity against Pseudomonas aeruginosa ATCC 9627 assessed as inhibition of microbial growth incubated for 24 hrs by microbroth dilution method; format: functional; procedure, shortened: as §1
# Staphylococcus aureus [5] = assay: Antimicrobial activity against methicillin-resistant Staphylococcus aureus ATCC 33591 assessed as inhibition of microbial growth incubated for 24 hrs by microbroth dilution method; format: functional
# Staphylococcus aureus [6] = assay: Antimicrobial activity against methicillin-sensitive Staphylococcus aureus ATCC 9253 assessed as inhibition of microbial growth incubated for 24 hrs by microbroth dilution method; format: functional; procedure, shortened: as §1
# Listeria monocytogenes = assay: Antimicrobial activity against Listeria monocytogenes ATCC 19115 assessed as inhibition of microbial growth incubated for 24 hrs by microbroth dilution method; format: functional; procedure, shortened: as §1
# Candida albicans = assay: Antifungal activity against Candida albicans ATCC 10231 assessed as reduction in fungal growth incubated for 48 hrs by broth microdilution method; format: functional
# Aspergillus flavus = assay: Antifungal activity against Aspergillus flavus ATCC 9643 assessed as reduction in fungal growth incubated for 48 hrs by broth microdilution method; format: functional
# Procedure, shortened: (§2)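 Conidia were harvested from cultures grown on malt extract agar at 30 °C for 7 d and counted by hemocytometer (mean of three counts). Stock suspensions were diluted 1:50 in malt extract broth. Compounds were made as 4.0 mg/mL DMSO stocks and two-fold serially diluted in broth. Plates were incubated at 30 °C for 48 h and read at A405. MIC is the lowest concentration with no viability. Fluconazole was the positive control, DMSO the vehicle; triplicate.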
# Fusarium solani = assay: Antifungal activity against Fusarium solani ATCC 36031 assessed as reduction in fungal growth incubated for 48 hrs by broth microdilution method; format: functional; procedure, shortened: as §2
# Stachybotrys chartarum [7] = assay: Antifungal activity against Stachybotrys chartarum IBT 7711 assessed as reduction in fungal growth incubated for 48 hrs by broth microdilution method; format: functional; procedure, shortened: as §2
# Penicillium chrysogenum = assay: Antifungal activity against Penicillium chrysogenum ATCC 10106 assessed as reduction in fungal growth incubated for 48 hrs by broth microdilution method; format: functional; procedure, shortened: as §2
# L6 = assay: Cytotoxicity against rat L6 cells assessed as inhibition of cell viability incubated for 24 hrs by MTT assay; format: cell-based; conditions: L6, 24 h
# Procedure, shortened: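 L6 rat myoblasts were grown in glucose-DMEM with 10% FBS, 1 mM L-glutamine, penicillin and streptomycin at 37 °C in 5% CO2. They were seeded at 2 × 10^4 cells/well and allowed to attach for 24 h. Cells were exposed to graded concentrations for 24 h, with 0.1% DMSO as vehicle. MTT (0.5 mg/mL) was added for 4 h, formazan was dissolved in DMSO, and A570 was read. Viability is given relative to vehicle. IC50 came from dose-effect curves; triplicate.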
# Stachybotrys chartarum [8] = assay: Potency index, ratio of fluconazole MIC to test compound MIC for Stachybotrys chartarum IBT 7711 measured after 48 hrs by broth microdilution method; format: functional
# Escherichia coli [9] = assay: Potency index, ratio of norfloxacin MIC to test compound MIC for fluoroquinolone-resistant Escherichia coli measured after 24 hrs by microbroth dilution method; format: functional
# Escherichia coli [10] = assay: Potency index, ratio of ciprofloxacin HCl MIC to test compound MIC for fluoroquinolone-resistant Escherichia coli measured after 24 hrs by microbroth dilution method; format: functional
SMILES,MIC (Escherichia coli [1]),MIC (Escherichia coli [2]),MIC (Escherichia coli [3]) [µM],MIC (Escherichia coli [4]) [µM],MIC (Salmonella enterica),MIC (Pseudomonas aeruginosa),MIC (Staphylococcus aureus [5]),MIC (Staphylococcus aureus [6]),MIC (Listeria monocytogenes),MIC (Candida albicans),MIC (Aspergillus flavus),MIC (Fusarium solani) [µM],MIC (Stachybotrys chartarum [7]) [µM],MIC (Penicillium chrysogenum) [µM],pIC50 (L6),Ratio (Stachybotrys chartarum [8]),Ratio (Escherichia coli [9]),Ratio (Escherichia coli [10])
CCn1cc(C(=O)O)c(=O)c2cc(F)c(N3CCNCC3)cc21 [NORFLOXACIN],24.4 µM,48.9 µM,< 5.9,294,< 5.9 µM,98 µM,24.4 µM,24.4 µM,< 5.9 µM,< 5.9 µM,783 µM,391,196,196,5.46,,,
COc1c(N2C[C@@H]3CCCN(C(C)=O)[C@@H]3C2)c(F)cc2c(=O)c(C(=O)N[C@H]3C(O)O[C@H](CO)[C@@H](O)[C@@H]3O)cn(C3CC3)c12 (stereo not given in full),207 µM,207 µM,828,310,inactive,51.8 µM,207 µM,inactive,103 µM,207 µM,207 µM,207,1.7,1.7,5.29,100,,
CCn1cc(C(=O)N[C@H]2C(OC(C)=O)O[C@H](COC(C)=O)[C@@H](OC(C)=O)[C@@H]2OC(C)=O)c(=O)c2cc(F)c(N3CCN(C(C)=O)CC3)cc21 (stereo not given in full),181 µM,inactive,45.3,136,11.3 µM,inactive,362 µM,inactive,inactive,5.6 µM,362 µM,181,45.3,45.3,5.27,2,2,
CC(=O)N1CCN(c2cc3c(cc2F)c(=O)c(C(=O)N[C@H]2C(O)O[C@H](CO)[C@@H](O)[C@@H]2O)cn3C2CC2)CC1 (stereo not given in full),inactive,inactive,234,702,inactive,inactive,inactive,inactive,inactive,inactive,234 µM,468,468,234,5.40,,,
CC(=O)OC[C@H]1OC(OC(C)=O)[C@H](NC(=O)c2cn(C3CC3)c3cc(N4CCN(C(C)=O)CC4)c(F)cc3c2=O)[C@@H](OC(C)=O)[C@@H]1OC(C)=O (stereo not given in full),inactive,inactive,178,267,11.1 µM,11.1 µM,inactive,inactive,inactive,inactive,712 µM,356,356,< 5.6,5.44,,,2
CCn1cc(C(=O)N[C@H]2C(O)O[C@H](CO)[C@@H](O)[C@@H]2O)c(=O)c2cc(F)c(N3CCN(C(C)=O)CC3)cc21 (stereo not given in full),239 µM,inactive,59.9,89.8,14.9 µM,inactive,478 µM,inactive,inactive,59.9 µM,478 µM,239,120,120,5.43,,3,
OC(Cn1cncn1)(Cn1cncn1)c1ccc(F)cc1F [FLUCONAZOLE],,,,,,,,,,408 µM,51 µM,102,102,204,,,,
COc1c(N2C[C@@H]3CCCN(C(C)=O)[C@@H]3C2)c(F)cc2c(=O)c(C(=O)N[C@H]3C(OC(C)=O)O[C@H](COC(C)=O)[C@@H](OC(C)=O)[C@@H]3OC(C)=O)cn(C3CC3)c12 (stereo not given in full),inactive,162 µM,162,485,inactive,324 µM,162 µM,inactive,< 5 µM,80.9 µM,162 µM,324,324,162,5.26,,,
COc1c(N2C[C@@H]3CCCN[C@@H]3C2)c(F)cc2c(=O)c(C(=O)O)cn(C3CC3)c12 [MOXIFLOXACIN],< 0.5 µM,< 0.5 µM,< 0.5,3.4,< 4.3 µM,71.5 µM,< 0.5 µM,< 0.5 µM,< 0.5 µM,1.1 µM,286 µM,286,2.3,1.1,5.24,,,
O=C(O)c1cn(C2CC2)c2cc(N3CCNCC3)c(F)cc2c1=O [CIPROFLOXACIN HYDROCHLORIDE],,,,,< 5.2 µM,< 5.2 µM,< 5.2 µM,< 5.2 µM,0.5 µM,0.3 µM,inactive,< 10.6,85,< 10.6,,,,
